Results: ChEMBL document CHEMBL4373657, “Derivatives of a new heterocyclic system - pyrano[3,4-c][1,2,4]triazolo[4,3-a]pyridines: synthesis, docking analysis and neurotropic activity” (Medchemcomm, 2019)
Calls of active or inactive are those of the source. The rule behind the calls is not given here.

Columns and labels:
Mus musculus [1] = experiment: Anticonvulsant activity in mouse assessed as proportion of animals displaying reduction in PTZ-induced clonic seizures at 50 mg/kg, ip administered 45 mins before PTZ stimulation relative to control; format: functional; parameters: scale not given: the % may be the effect or the level left
Outline: (§1)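 Outbred mice (18–22 g), 8 per dose. Compounds given i.p. at 10–100 mg kg–1 as a carboxymethylcellulose/Tween-80 suspension, 45 min before s.c. pentylenetetrazole 90 mg kg–1; controls received emulsifier. Endpoint was prevention of clonic seizures. ED50 was derived by Litchfield–Wilcoxon probit analysis.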

[2] = Neurotoxicity in ip dosed mouse assessed as myorelaxation measured for 2 mins by rotarod test; format: toxicity, organism-based; settings: in vivo
Outline: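 Mice were placed on a corrugated rubber-coated metal rod rotating at 5 rpm, and the number staying on for 2 min was counted. TD50 was derived by Litchfield–Wilcoxon probit analysis.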

[3] = Neurotoxicity in ip dosed mouse assessed as maximum tolerated dose by rotarod test; format: toxicity, organism-based; settings: in vivo
Outline: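 Mice given compounds i.p. at […] to 1800 mg/kg to establish the maximal tolerated dose.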

Mus musculus [4] = experiment: Anticonvulsant activity in mouse assessed as MES-induced […] seizures at 10 to 100 mg/kg, ip administered 45 mins before electrical stimulation; format: functional, organism-based
Mus musculus [5] = experiment: Anticonvulsant activity in mouse assessed as MES-induced tonic seizures at 10 to 100 mg/kg, ip administered 45 mins before electrical stimulation; format: functional, organism-based
Outline: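 Mice, 8 per dose. Compounds given i.p. at 10, 25, 50, 75 or 100 mg kg–1 in carboxymethylcellulose/Tween-80 suspension, 45 min before maximal electroshock (50 mA, 0.2 s, 50 imp s–1); controls received emulsifier. Endpoint was prevention of the tonic-extensor phase.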

[6] = Neurotoxicity in mouse assessed as motor coordination at 50 to 100 mg/kg, ip by rotarod test; format: toxicity, organism-based; settings: in vivo
Outline: (§2)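 Mice dosed i.p. at 50–100 mg kg–1; reference drugs given at effective anticonvulsant doses. Mice were placed on a corrugated rubber-coated metal rod rotating at 5 rpm, and the number staying on for 2 min was counted. TD50 was derived by Litchfield–Wilcoxon probit analysis.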

[7] = Neurotoxicity in mouse assessed as myorelaxation at 50 to 100 mg/kg, ip measured for 2 mins by rotarod test; format: toxicity, organism-based; settings: in vivo; outline: as §2
Mus musculus [8] = experiment: Anticonvulsant activity in ip dosed mouse assessed as reduction in PTZ-induced clonic seizures administered 45 mins before PTZ stimulation; format: functional; outline: as §1
Mus musculus [9] = experiment: Anticonvulsant activity in mouse assessed as reduction in PTZ-induced clonic seizures at 25 mg/kg, ip administered 45 mins before PTZ stimulation; format: functional, organism-based; outline: as §1
[10] = Protection index, ratio of TD50 for neurotoxicity in ip dosed mouse to ED50 for anticonvulsant activity in ip dosed mouse; format: toxicity, organism-based; settings: in vivo, read-out: Ratio TD50/ED50
Rattus norvegicus [11] = experiment: Antianxiety activity in Wistar rat assessed as horizontal movement of animals at 50 mg/kg, ip measured for 5 mins by open field test; format: functional, organism-based
Outline: (§3)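 Male Wistar rats (120–140 g), n = 8 per compound, control and reference. Single i.p. dose of 50 mg kg–1 as a suspension in methylcarboxycellulose with Tween-80; controls received emulsifier. Daytime, natural light. Over 5 min, horizontal movements, rearings (vertical movements) and cell sniffings were counted.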

Rattus norvegicus [12] = experiment: Antianxiety activity in Wistar rat assessed as vertical movement of animals at 50 mg/kg, ip measured for 5 mins by open field test; format: functional, organism-based; outline: as §3
Mus musculus [13] = experiment: Antianxiety activity in mouse assessed as time spent in closed arms at 50 mg/kg, ip measured for 5 mins by elevated plus maze test (reference value: 278.2 secs); format: functional
Rattus norvegicus [14] = experiment: Antianxiety activity in Wistar rat assessed as increase in number of sniffing cell examinations at 50 mg/kg, ip measured for 5 mins by open field test; format: functional, organism-based; outline: as §3
Mus musculus [15] = experiment: Antianxiety activity in mouse assessed as decrease in number of entries into closed arms at 50 mg/kg, ip measured for 5 mins by elevated plus maze test; format: functional, organism-based
Mus musculus [16] = experiment: Sedative activity in mouse assessed as time spent in center at 50 mg/kg, ip measured for 5 mins by elevated plus maze test (reference value: 21.8 secs); format: functional
Mus musculus [17] = experiment: Antianxiety activity in mouse assessed as increase in time spent in open arms at 50 mg/kg, ip measured for 5 mins by elevated plus maze test; format: functional
Mus musculus [18] = experiment: Antidepressant activity in mouse assessed as latent period of first immobilization at 50 mg/kg, ip measured for 6 mins by forced swimming test (reference value: 92 secs); format: functional
Outline: (§4)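 Each mouse swam in a glass container (22 cm high, 14 cm diameter) one-third filled with water, under natural light. Over 6 min, latency to first immobilization, total immobilization time and total active swimming time were recorded.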

Mus musculus [19] = experiment: Antidepressant activity in mouse assessed as total time of immobilization at 50 mg/kg, ip measured for 6 mins by forced swimming test (reference value: 81 secs); format: functional; outline: as §4
Mus musculus [20] = experiment: Antidepressant activity in mouse assessed as total time of active swimming at 50 mg/kg, ip measured for 6 mins by forced swimming test (reference value: 282 secs); format: functional; outline: as §4

Row | Compound | Activity (Mus musculus [1]) [%] | TD50 at 2 min [2] [mg/kg] | MTD [3] [mg/kg] | Activity (Mus musculus [4]) | Activity (Mus musculus [5]) | Activity [6] | Activity [7] | ED50 (Mus musculus [8]) [mg/kg] | anticonvulsant activity (active/inactive) (Mus musculus [9]) | selectivity ratio [10] | Activity (Rattus norvegicus [11]) | Activity (Rattus norvegicus [12]) | Time (Mus musculus [13]) [s] | Activity (Rattus norvegicus [14]) | inhibition (Mus musculus [15]) | Time (Mus musculus [16]) [s] | Time (Mus musculus [17]) [s] | Time (Mus musculus [18]) [s] | Time (Mus musculus [19]) [s] | Time (Mus musculus [20]) [s]
1 | CC1(C)Cc2c(C#N)c(Nc3ccccc3)n3c(SCC(=O)c4ccc([N+](=O)[O-])cc4)nnc3c2CO1 | 40 | > 520 | 1250 | inactive | inactive | Non-Toxic | Non-Toxic |  |  |  |  |  |  |  |  |  |  |  |  | 
2 | Cc1ccc(Nc2c(C#N)c3c(c4nnc(SCC(=O)c5ccc([N+](=O)[O-])cc5)n24)COC(C)(C)C3)cc1 | 40 | > 500 | 1250 | inactive | inactive | Non-Toxic | Non-Toxic |  |  |  |  |  |  |  |  |  |  |  |  | 
3 | CC1(C)Cc2c(C#N)c(Nc3ccccc3)n3c(SCC(=O)c4cccc([N+](=O)[O-])c4)nnc3c2CO1 | 60 | 490 | 1000 | inactive | inactive | Non-Toxic | Non-Toxic | 36 | Active | 13.6 | inactive | inactive | 241 | Active | Active | 51 | 8 | 147 | 84 | 276
4 | COc1ccc(NC(=O)CSc2nnc3c4c(c(C#N)c(Nc5ccc(C)cc5)n23)CC(C)(C)OC4)cc1 | 40 | > 500 | 1250 | inactive | inactive | Non-Toxic | Non-Toxic |  |  |  |  |  |  |  |  |  |  |  |  | 
5 | CCCCN(CCCC)C(=O)CSc1nnc2c3c(c(C#N)c(Nc4ccccc4)n12)CC(C)(C)OC3 | 20 | > 500 | 1000 | inactive | inactive | Non-Toxic | Non-Toxic |  |  |  |  |  |  |  |  |  |  |  |  | 
6 | Cc1ccc(Nc2c(C#N)c3c(c4nnc(SCc5ccccc5Cl)n24)COC(C)(C)C3)cc1 | 40 | > 500 | 1350 | inactive | inactive | Non-Toxic | Non-Toxic |  |  |  |  |  |  |  |  |  |  |  |  | 
7 | CC1(C)Cc2c(C#N)c(Nc3ccccc3)n3c(SCC(=O)Nc4ccc(Cl)c(Cl)c4)nnc3c2CO1 | 20 | > 500 | 1150 | inactive | inactive | Non-Toxic | Non-Toxic |  |  |  |  |  |  |  |  |  |  |  |  | 
8 | Cc1ccc(Nc2c(C#N)c3c(c4nnc(SCc5ccc([N+](=O)[O-])cc5)n24)COC(C)(C)C3)cc1 | 40 | > 500 | 1200 | inactive | inactive | Non-Toxic | Non-Toxic |  |  |  |  |  |  |  |  |  |  |  |  | 
